Drawing on PubChem BioAssay, this text covers viability for 40 compounds.

Values without a mark were called inactive.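 Rule for the calls: active = viability at or below 30% in both replicate assays; inconclusive = viability at or below 30% in just one of the two assays; inactive = the rest.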

In general, viability refers to a read-out of living cells in per cent, often relative to untreated cells.

This experiment is described as follows: HUVEC growth inhibition – cell-based, human, primary screen (AID 575).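 Note: 100% = median of untreated cell wells with 0.1% DMSO on each plate.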 The following applies: HUVEC proliferation, CellTiter-Glo luminescence, 72 h; at 10 µM; hits give low values. Summed up: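 Timing: 72 h treatment at 37 °C; material: HUVEC primary cells; technique: CellTiter-Glo luminescence measuring cellular ATP; controls: vehicle and MePR control wells; measure: percent of median DMSO-control luminescence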
Background: ATP-based viability assays read luminescence as a measure of living cells.
As to `COc1ccc(C2=CC(=O)OC3(CCCCC3)O2)cc1`, the viability is 93.2%.

`CCCCNC(=O)c1nnn(-c2ccccc2)c1N`: the viability is 113%. Under `Cc1ccc(Nc2nc(Oc3ccc(=O)[nH]n3)nc(N(C)C)n2)cc1` stands 101%; under `CN(C(=O)C1CCOC1)c1nnc(-c2cccnc2)s1` (stereo not given), 101%. Then `NS(=O)(=O)c1cc2c(cc1Cl)NC=NS2(=O)=O`, with 93.9%; and `COc1cccc(NC(=O)COC(=O)c2cccnc2)c1`, with 83.9%.

Consider `CCN=C1SC(CC(=O)Nc2ccccc2OCC)C(=O)N1CC` (stereo not given), for which the viability was 94.3%. Regarding `O=S(=O)(NC1CCCCC1NS(=O)(=O)c1ccc(F)cc1)c1ccc(F)cc1` (stereo not given), the viability was 91.2%. Under `CCn1cnc2sc(C(=O)Nc3ccc4c(c3)OCO4)c(C)c2c1=O` stands 96.2%; under `O=C1C2CCCN2C(c2ccccc2)N1c1ccc(Cl)cc1` (stereo not given), 79.1%; under `CNc1nnc(-c2cccc(N(C)C)c2)s1`, 95.9%. Under `COC(=O)Cc1c(C)nc2nc[nH]n2c1=O` stands 93%; under `CCC(c1nnc(SCC(=O)Nc2ccc(C(=O)Nc3ccccc3OC)cc2)o1)N(C)C` (stereo not given), 96.7%; under `CC1Oc2ccccc2N(Cc2ccccc2Cl)C1=O` (stereo not given), 110%. Then `CCn1cc(C(=O)O)c(=O)c2ccc(C)nc21`, with 92.1%; and `COc1ccccc1NC(=O)Cc1noc(CSc2cc(C)c3ccccc3n2)n1`, with 89.5%; and `CC(COc1ccccc1)N(CCCl)Cc1ccccc1` (stereo not given), with 78.2%. As to `O=C(c1cnc2sccn2c1=O)N1CCc2ccccc2C1`, the viability was 95.7%. Then `COc1ccccc1N1CCN(c2cc(N3CCCC3)nc(C)n2)CC1`, with 91.8%; and `COC(=O)CCn1nnc(-c2ccc(C)cc2)n1`, with 109%; and `Cc1cccc(-n2c(SCc3cc(=O)n4ccsc4n3)nc3ccccc32)c1`, with 66.1%. Then `COc1ccc(CCN2C(=O)CC(N3CCOCC3)C2=O)cc1` (stereo not given), with 89.4%; and `CCCCCCC(c1c(C)n(C)n(-c2ccccc2)c1=O)c1c(C)n(C)n(-c2ccccc2)c1=O`, with 99.9%. Under `CCCCSc1nnc([C@H](C)NC(=O)OC(C)(C)C)o1` stands 102%; under `Cc1c(N=C2SCC(=O)N2c2c(C)n(C)n(-c3ccccc3)c2=O)c(=O)n(-c2ccccc2)n1C`, 113%. As to `Cc1nc2ccc(C(=O)O)cc2c2c1CC(C)S2` (stereo not given), the viability is 96.8%. For the compound `CC1(C)CC(=O)C(CC(=O)NC(=O)NCc2ccccc2)=C(O)C1`, the viability is 81.9%. Then `O=C(Nc1ccccc1Cl)c1c(F)c(F)c(F)c(F)c1F`, with 106%.

For the compound `COC(=O)c1ccc(CSc2nnnn2Cc2ccccc2)cc1`, the viability was 98.6%. Then `Cc1ccc(F)cc1NC(=O)C1CCCN(c2ncccn2)C1` (stereo not given), with 104%; and `O=C(NCc1ccccc1)C1CCCN(S(=O)(=O)c2cccnc2)C1` (stereo not given), with 95.5%; and `COc1cc(NS(=O)(=O)c2ccc(N)cc2)nc(OC)n1`, with 80.7%. Then `Cc1cc(=O)[nH]c(SCc2nc3ncccn3c2Br)n1`, with 78.4%; and `CC(=O)OCC1=C(C(=O)O)N2C(=O)[C@@H](NC(=O)Cc3cccs3)[C@H]2SC1`, with 94.8%. Under `CCc1nn(CC(=O)N2CCN(Cc3ccc4c(c3)OCO4)CC2)c(=O)c2cc3occc3n12` stands 100%. As to `CC(=O)OC[C@H]1O[C@@H](n2ncc(=O)[nH]c2=O)[C@H](OC(C)=O)[C@@H]1OC(C)=O`, the viability was 84.3%.

As to `Cc1cc(C)cc(-n2nnc(C(=O)NCc3ccc4c(c3)OCO4)c2N)c1`, the viability is 88.5%. Then `C=CCNc1nc2c(c(=O)n(C)c(=O)n2C)n1CCCCCC`, with 60.4%; and `O=C(CSc1nc2ccccc2[nH]1)c1ccc2c(c1)OCO2`, with 99.8%. Under `NS(=O)(=O)c1cc2c(cc1Cl)NCNS2(=O)=O` stands 97.2%.
